{"data": "Measurements collected from several papers", "target": "Death-associated protein kinase 2 (DAPK2, Homo sapiens, UniProt Q9UIK4)", "note": "Compare with care: the assays were run in different laboratories."}
{"Structure (SMILES)": "CC(C)(C)c1cc(C=C(C#N)C#N)cc(Br)c1O", "assay": "enzyme activity, inhibitor", "setting": "0.5 µM", "endpoint": "remaining activity", "value": "108%"}
{"Structure (SMILES)": "Cc1nn(C)cc1-c1nc2c(N3CCN(Cc4ccc(Cl)cc4)CC3)c(Cl)cnc2[nH]1", "assay": "binding, competition with immobilised ligand", "setting": "1 µM", "endpoint": "remaining binding", "value": "80%"}
{"Structure (SMILES)": "Cn1cncc1[C@@](O)(COc1ccc(C#N)cc1-c1ccc(OC(F)(F)F)cc1)c1ccc(C#N)cc1", "assay": "cell-free assay, competition with immobilised ligand", "setting": "1 µM", "endpoint": "remaining binding", "value": "97%"}
{"Structure (SMILES)": "Nc1ncc(-c2nc(N3CCOCC3)nc(N3CCOCC3)n2)c(C(F)F)n1", "assay": "binding, competition with immobilised ligand", "setting": "10 µM", "endpoint": "remaining binding", "value": "76%"}
{"Structure (SMILES)": "N#CC1(c2ccccn2)CCN(Cc2cc(C(=O)O)c(=O)n3ccccc23)CC1", "assay": "cell-free assay, competition with immobilised ligand", "setting": "1 µM", "endpoint": "remaining binding", "value": "99%"}
{"Structure (SMILES)": "COc1ncccc1-c1cnn2ccc(N3CCN(C(=O)OC(C)C)CC3)nc12", "assay": "binding, competition with immobilised ligand", "setting": "1 µM", "endpoint": "remaining binding", "value": "86%"}
{"Structure (SMILES)": "COc1cc(Nc2ncc(F)c(Nc3ccc4c(n3)NC(=O)C(C)(C)O4)n2)cc(OC)c1OC", "assay": "binding, competition with immobilised ligand", "setting": "10 µM", "endpoint": "inhibition", "value": "95%"}
{"Structure (SMILES)": "O=c1[nH]c2ccccc2n1C1CCN(Cc2ccc(-c3[nH]c4cc5ncnc5cc4nc3-c3ccccc3)cc2)CC1", "assay": "cell-free assay", "setting": "0.5 µM", "endpoint": "remaining signal", "value": "99%"}
